Source: ChEMBL document CHEMBL4007489, “First Bispecific Inhibitors of the Epidermal Growth Factor Receptor Kinase and the NF-κB Activity As Novel Anticancer Agents” (J Med Chem, 2017)
Calls of active or inactive are those of the source. No cut-off for these calls is given here.

Experiments:
[1] = molecular target: Proteasome Macropain subunit (Homo sapiens) (UniProt P49721); test: Inhibition of trypsin like activity of 26S proteasome derived from human MDA-MB-231 cells at 50 uM
In short: (§1)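 Total protein extract from MDA-MB-231 cells served as the source of 26S proteasome. Trypsin-like, chymotrypsin-like and caspase-like activities were each measured with a specific fluorigenic peptide substrate.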

[2] = molecular target: T1, Epidermal growth factor receptor (Homo sapiens, UniProt P00533); details: at 150 nM
Homo sapiens [3] = species on record: Homo sapiens; details: at 10 µM
MDA-MB-231 [4] = test: cells; type: functional; details: Homo sapiens, MDA-MB-231, 48 h
[5] = molecular target: T1, Epidermal growth factor receptor; test: biochemical; type: cell-based
A549 = test: cells; type: functional; details: Homo sapiens, A549, 48 h
[6] = Selectivity ratio of GI50 for HUVEC to GI50 for human A549 cells
[7] = Selectivity ratio of GI50 for HUVEC to GI50 for human MDA-MB-231 cells
[8] = Selectivity ratio of GI50 for CHOK1 cells to GI50 for human A549 cells
cells = type: cell-based; details: Homo sapiens, U-937
in vitro [9] = details: human, HUVEC
[10] = molecular target: Transcription factor p65 (Homo sapiens) (UniProt Q04206); test: Inhibition of IL-1beta-stimulated nuclear translocation of GFP-tagged NF-kappaB-p65 (unknown origin) expressed in CHO cells at 15 uM preincubated with IL-1beta for 30 mins followed by compound addition by fluorescence assay; type: cell-based
in vitro [11] = details: chinese hamster, CHO-K1 cells
[12] = molecular target: Transcription factor p65 (Homo sapiens) (UniProt Q04206); test: Inhibition of IL-1beta-stimulated nuclear translocation of GFP-tagged NF-kappaB-p65 (unknown origin) expressed in CHO cells at 15 uM preincubated with IL-1beta for 30 mins followed by compound addition in presence of Pluronic F127 by fluorescence assay; type: cell-based
[13] = Selectivity ratio of GI50 for CHOK1 cells to GI50 for human MDA-MB-231 cells
[14] = molecular target: T2, Proteasome component C5 (Homo sapiens) (UniProt P20618); test: Inhibition of caspase like activity of 26S proteasome derived from human MDA-MB-231 cells at 50 uM; in short: as §1
T2 sequence (whole entry): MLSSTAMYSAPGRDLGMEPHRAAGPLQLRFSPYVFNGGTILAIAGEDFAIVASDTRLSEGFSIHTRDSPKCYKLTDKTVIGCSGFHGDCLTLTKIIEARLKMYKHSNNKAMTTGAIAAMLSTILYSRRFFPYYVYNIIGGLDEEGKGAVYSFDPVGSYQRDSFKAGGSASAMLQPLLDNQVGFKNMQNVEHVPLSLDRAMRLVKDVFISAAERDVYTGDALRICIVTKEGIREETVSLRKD

MDA-MB-231 [15] = test: Potency index, ratio of gefitinib GI50 to compound GI50 for human MDA-MB-231 cells; type: functional
[16] = molecular target: T3, Proteasome Macropain subunit MB1 (Homo sapiens) (UniProt P28074); test: Inhibition of chymotrypsin like activity of 26S proteasome derived from human MDA-MB-231 cells at 50 uM; in short: as §1
T3 sequence (whole entry): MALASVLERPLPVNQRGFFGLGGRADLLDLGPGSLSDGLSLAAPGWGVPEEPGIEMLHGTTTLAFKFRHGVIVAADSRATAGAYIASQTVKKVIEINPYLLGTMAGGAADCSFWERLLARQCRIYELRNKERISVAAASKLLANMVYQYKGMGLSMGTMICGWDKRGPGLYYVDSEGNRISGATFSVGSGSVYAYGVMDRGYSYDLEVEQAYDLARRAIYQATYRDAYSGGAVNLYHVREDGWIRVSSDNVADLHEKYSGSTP

[17] = molecular target: Transcription factor p65 (Homo sapiens) (UniProt Q04206); test: Inhibition of TNFalpha-stimulated DNA binding activity of NF-kappaB-p65 in human MDA-MB-231 cells at 2.5 to 15 uM incubated for 12 hrs followed by TNFalpha stimulation measured after 20 mins by ELISA; type: cell-based
In short: (§2)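 MDA-MB-231 cells treated with compound or DMSO for 12 h; in some runs TNFα (20 ng/mL final) added for a further 20 min at 37 °C. Nuclear extracts prepared on ice and protein measured by Bradford. 5 μg of extract incubated on plate-immobilized NF-κB response element oligonucleotide. Bound complexes detected with anti-p65 primary and HRP secondary antibody, read at 450 nm. Specificity checked by competition with free oligonucleotide; triplicates.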

[18] = molecular target: Receptor tyrosine-protein kinase erbB-4 (Homo sapiens) (UniProt Q15303); test: Inhibition of N-terminal GST-tagged human recombinant ERBB4 expressed in baculovirus expression system at 5 uM
[19] = molecular target: Serine/threonine-protein kinase pim-1 (Homo sapiens, UniProt P11309); test: Inhibition of human recombinant full length His-tagged PIM-1 expressed in baculovirus expression system
[20] = molecular target: T4, MAP kinase-interacting serine/threonine-protein kinase 2 (Homo sapiens, UniProt Q9HBH9); test: Inhibition of human full length N-terminal GST-tagged MNK2 expressed in baculovirus expression system at 5 uM
Target sequence in this assay (Q9HBH9 whole entry, looked up): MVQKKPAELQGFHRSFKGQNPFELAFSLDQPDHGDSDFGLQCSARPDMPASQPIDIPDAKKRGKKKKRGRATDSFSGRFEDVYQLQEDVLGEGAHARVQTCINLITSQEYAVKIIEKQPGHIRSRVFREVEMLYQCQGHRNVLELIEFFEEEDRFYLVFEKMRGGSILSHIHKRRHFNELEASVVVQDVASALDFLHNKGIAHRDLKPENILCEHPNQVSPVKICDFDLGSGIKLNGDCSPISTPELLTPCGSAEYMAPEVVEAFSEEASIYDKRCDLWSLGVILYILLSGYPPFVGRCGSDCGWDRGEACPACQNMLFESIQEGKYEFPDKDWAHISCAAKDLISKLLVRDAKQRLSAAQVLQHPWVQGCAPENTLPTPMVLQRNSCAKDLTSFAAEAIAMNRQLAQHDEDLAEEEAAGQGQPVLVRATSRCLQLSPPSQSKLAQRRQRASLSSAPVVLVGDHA

[21] = molecular target: Transcription factor p65 (Homo sapiens) (UniProt Q04206); test: Inhibition of TNFalpha-stimulated DNA binding activity of NF-kappaB-p65 in nuclear extracts of human MDA-MB-231 cells at 2.5 to 15 uM incubated for 12 hrs followed by TNFalpha stimulation measured after 20 mins by ELISA
In short: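 MDA-MB-231 cells exposed to compound or DMSO for 12 h, then TNFα (20 ng/mL final) for 20 min at 37 °C. Cells washed with ice-cold PBS, nuclear extracts prepared, protein measured by Bradford. 5 μg nuclear protein incubated on immobilized NF-κB response-element oligonucleotide, bound p65 detected by primary antibody and HRP secondary, absorbance 450 nm. Binding specificity checked with competing free oligonucleotide. Triplicates.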

[22] = molecular target: T4, MAP kinase-interacting serine/threonine-protein kinase 2; test: Inhibition of human full length N-terminal GST-tagged MNK2 expressed in baculovirus expression system
Target sequence in this assay (Q9HBH9 whole entry): as the sequence (Q9HBH9 whole entry, looked up) above

Homo sapiens [23] = species on record: Homo sapiens; details: at 2.5 to 15 µM
[24] = molecular target: Transcription factor p65 (Homo sapiens) (UniProt Q04206); test: Inhibition of NF-kappaB-p65 binding to NF-kappaB response element oligonucleotide in nuclear extracts of 12 hrs compound pre-treated human MDA-MB-231 cells at 2.5 to 15 uM by ELISA; in short: as §2

Transcription factor p65 (Homo sapiens), sequence (Q04206 whole entry): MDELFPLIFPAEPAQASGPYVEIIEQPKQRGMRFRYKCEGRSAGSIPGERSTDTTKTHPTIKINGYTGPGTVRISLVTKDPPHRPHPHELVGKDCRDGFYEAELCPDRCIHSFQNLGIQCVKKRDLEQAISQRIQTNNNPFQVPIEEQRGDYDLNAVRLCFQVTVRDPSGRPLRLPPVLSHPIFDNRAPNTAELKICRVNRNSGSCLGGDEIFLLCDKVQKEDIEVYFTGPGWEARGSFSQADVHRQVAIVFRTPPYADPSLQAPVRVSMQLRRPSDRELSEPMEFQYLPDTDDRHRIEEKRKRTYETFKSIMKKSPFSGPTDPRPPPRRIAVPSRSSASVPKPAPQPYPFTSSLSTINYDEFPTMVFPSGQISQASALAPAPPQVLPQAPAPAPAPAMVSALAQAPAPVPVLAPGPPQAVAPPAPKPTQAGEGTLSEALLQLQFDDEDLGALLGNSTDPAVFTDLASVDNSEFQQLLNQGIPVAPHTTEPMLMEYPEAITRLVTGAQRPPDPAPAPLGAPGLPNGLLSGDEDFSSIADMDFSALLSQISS
T1 sequence (P00533 whole entry): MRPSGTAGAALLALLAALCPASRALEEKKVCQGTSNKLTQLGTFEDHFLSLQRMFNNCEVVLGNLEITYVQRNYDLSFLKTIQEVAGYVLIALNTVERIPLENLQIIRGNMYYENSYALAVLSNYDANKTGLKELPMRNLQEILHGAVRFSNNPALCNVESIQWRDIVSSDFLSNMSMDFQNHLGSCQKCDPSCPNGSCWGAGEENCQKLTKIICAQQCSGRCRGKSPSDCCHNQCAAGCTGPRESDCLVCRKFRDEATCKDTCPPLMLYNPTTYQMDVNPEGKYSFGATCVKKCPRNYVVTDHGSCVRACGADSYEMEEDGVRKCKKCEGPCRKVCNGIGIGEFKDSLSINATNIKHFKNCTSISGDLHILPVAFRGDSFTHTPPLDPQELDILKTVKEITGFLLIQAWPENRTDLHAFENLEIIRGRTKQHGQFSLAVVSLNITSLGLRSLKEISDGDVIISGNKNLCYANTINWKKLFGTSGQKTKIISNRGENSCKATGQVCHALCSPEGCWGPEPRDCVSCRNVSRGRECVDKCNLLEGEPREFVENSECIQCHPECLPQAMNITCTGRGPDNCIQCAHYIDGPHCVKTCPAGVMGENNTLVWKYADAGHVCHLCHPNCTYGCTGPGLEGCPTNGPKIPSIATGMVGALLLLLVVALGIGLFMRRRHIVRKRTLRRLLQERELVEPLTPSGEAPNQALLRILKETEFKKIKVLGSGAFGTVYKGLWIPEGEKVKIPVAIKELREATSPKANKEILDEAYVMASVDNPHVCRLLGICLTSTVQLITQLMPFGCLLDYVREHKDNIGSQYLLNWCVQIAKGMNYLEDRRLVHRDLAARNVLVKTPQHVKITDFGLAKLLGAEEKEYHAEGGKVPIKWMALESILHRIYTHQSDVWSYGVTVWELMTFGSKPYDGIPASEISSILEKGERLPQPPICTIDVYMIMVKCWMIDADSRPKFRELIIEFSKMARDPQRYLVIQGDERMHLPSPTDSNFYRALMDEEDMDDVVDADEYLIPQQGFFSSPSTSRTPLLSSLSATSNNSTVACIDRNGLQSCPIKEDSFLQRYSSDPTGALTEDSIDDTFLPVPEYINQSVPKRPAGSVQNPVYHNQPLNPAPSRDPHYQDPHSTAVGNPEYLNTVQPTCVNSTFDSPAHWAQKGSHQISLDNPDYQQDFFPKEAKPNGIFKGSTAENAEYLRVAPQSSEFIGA
Proteasome Macropain subunit (Homo sapiens), sequence (P49721 whole entry): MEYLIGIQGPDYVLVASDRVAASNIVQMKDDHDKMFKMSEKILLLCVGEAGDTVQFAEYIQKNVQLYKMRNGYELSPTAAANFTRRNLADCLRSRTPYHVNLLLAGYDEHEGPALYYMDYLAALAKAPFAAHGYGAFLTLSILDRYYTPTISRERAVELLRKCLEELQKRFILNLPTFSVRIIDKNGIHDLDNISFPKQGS
Serine/threonine-protein kinase pim-1, sequence (P11309 whole entry): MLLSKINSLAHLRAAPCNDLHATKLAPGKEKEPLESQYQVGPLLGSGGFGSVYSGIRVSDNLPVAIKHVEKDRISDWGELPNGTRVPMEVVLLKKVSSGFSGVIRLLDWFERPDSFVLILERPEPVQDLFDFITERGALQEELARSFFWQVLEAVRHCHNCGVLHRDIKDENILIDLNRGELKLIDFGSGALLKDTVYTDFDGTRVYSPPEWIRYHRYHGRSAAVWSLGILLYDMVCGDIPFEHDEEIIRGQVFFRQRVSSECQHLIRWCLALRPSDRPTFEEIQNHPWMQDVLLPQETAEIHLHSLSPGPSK
Receptor tyrosine-protein kinase erbB-4 (Homo sapiens), sequence (Q15303 whole entry): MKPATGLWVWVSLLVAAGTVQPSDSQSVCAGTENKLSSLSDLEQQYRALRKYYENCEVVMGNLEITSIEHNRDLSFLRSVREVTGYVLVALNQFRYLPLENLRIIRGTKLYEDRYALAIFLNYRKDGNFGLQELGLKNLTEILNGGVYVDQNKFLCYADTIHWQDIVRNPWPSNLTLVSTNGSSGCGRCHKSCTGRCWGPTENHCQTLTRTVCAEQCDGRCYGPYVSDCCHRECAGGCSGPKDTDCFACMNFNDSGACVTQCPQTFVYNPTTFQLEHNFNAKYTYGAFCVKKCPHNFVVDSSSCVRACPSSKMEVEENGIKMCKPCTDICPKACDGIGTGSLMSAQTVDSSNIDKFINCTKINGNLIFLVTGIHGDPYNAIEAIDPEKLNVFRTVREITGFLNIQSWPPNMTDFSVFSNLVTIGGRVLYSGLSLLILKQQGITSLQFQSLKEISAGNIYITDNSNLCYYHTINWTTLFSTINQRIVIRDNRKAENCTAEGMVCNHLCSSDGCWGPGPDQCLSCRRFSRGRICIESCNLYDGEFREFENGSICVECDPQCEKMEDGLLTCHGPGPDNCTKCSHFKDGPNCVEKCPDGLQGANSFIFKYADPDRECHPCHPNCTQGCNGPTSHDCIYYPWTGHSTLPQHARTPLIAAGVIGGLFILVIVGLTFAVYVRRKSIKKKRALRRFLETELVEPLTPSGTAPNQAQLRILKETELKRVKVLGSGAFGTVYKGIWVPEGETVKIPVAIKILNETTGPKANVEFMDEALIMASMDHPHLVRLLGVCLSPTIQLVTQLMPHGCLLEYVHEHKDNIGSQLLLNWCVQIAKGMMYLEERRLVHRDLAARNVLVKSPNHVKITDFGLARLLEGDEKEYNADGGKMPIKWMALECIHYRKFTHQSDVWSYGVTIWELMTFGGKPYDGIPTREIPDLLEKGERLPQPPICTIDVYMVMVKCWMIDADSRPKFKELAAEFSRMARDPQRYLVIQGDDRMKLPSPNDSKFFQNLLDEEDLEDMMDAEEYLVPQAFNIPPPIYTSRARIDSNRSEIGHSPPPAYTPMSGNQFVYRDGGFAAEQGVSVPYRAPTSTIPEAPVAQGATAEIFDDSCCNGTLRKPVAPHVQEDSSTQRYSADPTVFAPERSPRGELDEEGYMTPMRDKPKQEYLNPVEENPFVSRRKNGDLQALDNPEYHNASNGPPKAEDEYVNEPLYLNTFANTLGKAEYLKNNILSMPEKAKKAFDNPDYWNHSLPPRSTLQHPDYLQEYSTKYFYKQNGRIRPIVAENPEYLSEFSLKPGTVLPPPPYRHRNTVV

inhibition [1]	GI50 (MDA-MB-231 [4])	GI50 (A549)	IC50 (cells)	GI50 at 48 h (in vitro [9])	inhibition [10]	GI50 at 48 h (in vitro [11])	inhibition [12]	inhibition [14]	inhibition [16]	Compound	inhibition (Homo sapiens [3])	further results
inactive	0.3 µM	1 µM	1 µM	14.8 µM	inactive	52.1 µM	inactive	inactive	inactive	Fc1ccc(NC(=S)Nc2ccc3ncnc(Nc4cccc(Br)c4)c3c2)cc1Cl	100%	inhibition [2]: 74.1%; IC50 [5]: 0.0253 µM; RatioGI50 [6]: 14.8; RatioGI50 [7]: 49.3; RatioGI50 [8]: 52.1; RatioGI50 [13]: 173.7; RatioGI50 (MDA-MB-231 [15]): >35
inactive	2.1 µM	1.6 µM	1.9 µM	11.5 µM	inactive	25.7 µM	inactive	inactive	inactive	S=C(Nc1cccc(Cl)c1)Nc1ccc2ncnc(Nc3cccc(Br)c3)c2c1	97.4%	inhibition [17]: inactive; inhibition [18]: 54%; IC50 [19]: 1.2 µM; inhibition [20]: 78%; inhibition [21]: inactive; IC50 [22]: 2.7 µM; inhibition (Homo sapiens [23]): Dose-dependent effect; inhibition [24]: inactive
